Assay outcomes (PubChem)
Sampled rows, rich in hits. Any-hit rate of the full collection: about 1.9%.
Runt-SMMHC FRET – blocks binding of human RUNX1 Runt domain to CBFb-SMMHC. AID 1434. Q01196+Q13951. hit rate 0.74% among 220,000. inhibition, % at 20 µM. Cerulean-Runt/Venus-CBFb-SMMHC FRET ratio 530/480, 1 h;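 active = mean inhibition across duplicate retests at 20 µM reaching about 50%, limit read from the data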;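 note: 0% = DMSO wells and 100% = wells with excess untagged CBFb-SMMHC; inhibitors lower the FRET ratio by blocking Runt binding to CBFb-SMMHC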
Hck Nef HTS – blocks Nef-activated human Hck kinase. P08631. Recombinant Hck-YEEI plus Nef, Z-Lyte FRET kinase assay. inhibition, % at 20 µM. hit rate 0.68% among 220,000. AID 463187;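 active = Hck-Nef kinase inhibition above about 50%, limit read from the data; inactive = inhibition below that limit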;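 note: 0% = DMSO with Hck plus Nef and 100% = Hck alone without Nef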
Target sequence (P08631 whole entry, looked up): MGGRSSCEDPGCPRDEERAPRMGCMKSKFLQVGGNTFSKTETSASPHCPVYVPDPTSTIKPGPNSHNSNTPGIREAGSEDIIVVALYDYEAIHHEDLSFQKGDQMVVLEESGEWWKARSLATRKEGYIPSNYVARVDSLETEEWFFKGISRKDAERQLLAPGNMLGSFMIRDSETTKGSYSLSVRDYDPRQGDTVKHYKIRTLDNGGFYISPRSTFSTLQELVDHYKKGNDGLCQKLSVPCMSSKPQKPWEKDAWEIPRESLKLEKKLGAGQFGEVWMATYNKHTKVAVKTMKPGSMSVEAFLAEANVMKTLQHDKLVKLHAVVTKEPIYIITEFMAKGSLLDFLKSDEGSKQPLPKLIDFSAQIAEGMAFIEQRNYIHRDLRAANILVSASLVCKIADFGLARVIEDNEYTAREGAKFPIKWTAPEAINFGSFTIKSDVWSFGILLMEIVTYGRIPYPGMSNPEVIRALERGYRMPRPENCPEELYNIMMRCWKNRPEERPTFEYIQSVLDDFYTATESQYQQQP
RanGTP-Imp inh – inhibitors of RanGTP-importin-beta interaction, primary screen, biochemical, FRET, CFP-Ran, YFP-importin-beta, homogeneous; cell-free CFP-Ran/YFP-importin-beta FRET ratio; inhibition, % (concentration not given with the values); hit rate 1.1% among 300,000;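 active = more than half of the replicate wells show a fall in the fluorescence ratio signal beyond about 16%, limit read from the data, passing the limit was not always enough; inconclusive = exactly half of the replicate wells pass the set limit; inactive = fewer than half of replicates pass the limit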;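 note: 0% = DMSO wells and 100% = Ran loaded with GDP instead of GTP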
Runt-CBFb FRET – inhibitors of human RUNX1 Runt domain binding to CBFb | Cerulean-Runt/Venus-CBFb FRET ratio 530/480, 1 h | inhibition, % at 20 µM | hit rate 0.46% among 220,000;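 active = inhibition over about 50% at 20 µM in the single-dose screen, limit read from the data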;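 note: 0% = DMSO wells and 100% = excess unlabeled CBFb competitor control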
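Measured by: fluorescence energy transfer, 422 nm excitation, 530/480 nm emission; test system: Cerulean-tagged RUNX1 Runt domain (FRET donor) fusion protein; buffer or medium: Tris pH 7.5 buffer with BSA; compound: one dose, 20 µM compound, 1% DMSO; times: two 1 h room-temperature incubations shielded from light; benchmarks: unlabeled CBFb 5 µM, positive control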
The depositor's hits bear a star; ? = inconclusive; / = no result shown.

SMILES	Runt-SMMHC FRET	Hck Nef HTS	RanGTP-Imp inh	Runt-CBFb FRET
CCOCCCNC(=O)c1cc2c(=O)n3cccc(C)c3nc2n1C	20	/	6	5
COC(=O)c1cc2c(-c3ccccc3)cc3ccccn3c-2c1C(=O)OC	54*	1	-1	38
CCOC(=O)N1CCN(S(=O)(=O)c2ccc(C(=O)Nc3sc4c(c3C(N)=O)CCN(CC)C4)cc2)CC1	/	/	43*	/
COc1cccc2cc(-c3nc4ccccc4[nH]3)c(=O)oc12	/	/	-17	/
Cc1ccc(S(=O)(=O)c2cc3c(=O)n4cc(C)ccc4nc3n(CC3CCCO3)c2=N)cc1 (stereo unspecified)	90*	/	/	86*
CCOc1ccc(C2C(C(=O)C3CC3)N3C=C(C#N)C=CC3C2(C#N)C#N)cc1 (stereo unspecified)	1	4	30*	2
CCCC[n+]1c2ccccc2cc2ccccc21	/	/	150*	/
Nc1ccc2c(C(F)(F)F)cc(=O)oc2c1	61*	0	57*	18
Cc1ccc2nc3c(cc(C#N)c(=O)n3CC3CCCO3)c(=O)n2c1 (stereo unspecified)	65*	189*	/	52*
COc1ccc(C(=O)/C=C/Nc2ccc(S(=O)(=O)Nc3nc(C)cc(C)n3)cc2)c(OC)c1	81*	44	0	38
O=[N+]([O-])c1ccc(C[n+]2cccc(O)c2)cc1	/	/	-2	/
O=C(CN1C(=O)CSc2ccc(S(=O)(=O)N3CCOCC3)cc21)N1CCCCC1	/	/	62*	/
Cc1ccccc1-n1nc2c(c1NC(=O)c1cc3ccccc3oc1=O)CS(=O)C2 (stereo unspecified)	5	8	3	2
O=C(CN1C(=O)/C(=C/c2ccccc2F)Sc2ccccc21)NCC1CCCO1 (stereo unspecified)	/	/	1	/
CCOC(=O)c1cc2c(=O)n3ccccc3nc2n(Cc2ccccc2)c1=N	63*	28	188*	18
O=C(NCCCn1ccnc1)c1ccc(N2CCCCC2)c([N+](=O)[O-])c1	-1	1	?	-5
CCn1nc(C)cc1Nc1ccccc1	-4	-8	37*	2
CCOC(=O)C1(Cc2cccc(OC)c2)CCN(Cc2cnc(C)s2)CC1	-1	-1	45*	2
Cc1ccc(N(C(=O)c2snc(C(N)=O)c2N)C(C(=O)NCCC(C)C)c2ccco2)cc1 (stereo unspecified)	9	75*	-1	-3
CCN1CC=C2C(C1)C(c1ccc(Cl)s1)C(C#N)=C(N)C2(C#N)C#N (stereo unspecified)	82*	15	50*	36
CCOc1ccc(NC(=O)CN(C)S(=O)(=O)c2ccc3c(c2)CCC(=O)N3)cc1	60*	8	0	2
O=C(N/N=C/c1sc(N2CCOCC2)nc1-c1ccccc1)c1ccccc1Cl	4	-2	30*	3
COC(=O)c1cc(NC(=O)Nc2ccccc2OC)cc(C(=O)OC)c1	-3	18	-2	-1
Cc1ccccc1-n1nc2c(c1NC(=O)c1cc3ccccc3oc1=O)CS(=O)(=O)C2	39	1	17*	10
CC1(C)CC(=O)C=C(Nc2cccc(O)c2)C1	3	3	45*	1
SMILES	Runt-SMMHC FRET	Hck Nef HTS	RanGTP-Imp inh	Runt-CBFb FRET
Cc1ccc(NC(=O)CSc2ncc(S(=O)(=O)c3ccccc3)c(=O)[nH]2)cc1C	-5	2	1	2
Cc1cccn2c(=O)c(C=O)c(Cl)nc12	0	0	?	4
CC(C)C1OC2(C)OC(=N)C1(C#N)C(C#N)(C#N)C2c1ccccc1 (stereo unspecified)	63*	21	32*	40
CCC(C(=O)Nc1ccc2c(c1)OCCO2)n1c(=O)[nH]c2ccccc2c1=O (stereo unspecified)	/	/	-5	/
CCN(CC)C(=O)C1CC(=O)N(c2ccc(F)c(Cl)c2)C1 (stereo unspecified)	1	0	-1	1
O=c1[nH][nH]c2cc(=O)n(-c3cccc(C(F)(F)F)c3)nc12	-8	30	0	-6
COc1ccc(N2CCN(C(=O)c3cc4c(=O)n(Cc5ccccc5)ccc4nc3C)CC2)cc1	/	/	2	/
COc1cccc(NC(=S)N(Cc2cccc(Br)c2)CC2CCC(C(=O)O)CC2)c1 (stereo unspecified)	2	7	0	-1
COc1ccc(/C=C/C(=O)N2CCN(C)CC2)cc1S(=O)(=O)N1CCCCC1	2	-8	77*	2
CCCCOC(=O)c1ccc(-c2ccc(/C=N/NC(=S)NCC)o2)cc1	9	2	43*	3
CSc1nc2ncc3c(n2n1)CC(C)(C)CC3=O	-2	-12	?	0
N#C/C(=C\c1ccc(O)c(O)c1)C(=O)Nc1cccc2ncccc12	/	/	93*	/
CCN(CC)c1nc(C(F)(F)F)nc2c1nnn2Cc1ccccc1	/	/	1	/
CCOC(=O)Cc1csc(NS(=O)(=O)c2ccc3c4c(cccc24)C(=O)N3CC)n1	-13	4	-3	-6
CN1C=CC2=C(C#N)C(N)C(C#N)(C#N)[C@H](c3ccccc3)[C@H]2C1 (stereo partly specified)	79*	7	64*	66*
CCS(=O)(=O)N1CCC(C(=O)Nc2ccccc2OC)CC1	/	/	4	/
COc1cccc2c(=O)cn[nH]c12	5	3	0	-2
CCN1CCN(C(=O)c2cc3c(=O)n4ccccc4nc3s2)CC1	/	/	12	/
CCc1ccc(C2C(C#N)=C(N)Oc3cc(N)ccc32)cc1 (stereo unspecified)	/	/	96*	/
COc1ccccc1N=c1oc2cc(O)ccc2cc1C(N)=O	42	140*	179*	10
CCNC(=O)/C(C#N)=C/c1c(N2CCN(c3ccccc3)CC2)nc2c(C)cccn2c1=O	/	/	20*	/
Cc1ccc(OCC(=O)Nc2ccc(N3CCN(C(=O)c4ccco4)CC3)cc2)cc1	-5	14	0	-2
Cc1cccc2cc(C#N)c(NCc3ccccc3)nc12	47	38	?	21
CN1C(=O)c2cccc3c(S(=O)(=O)NCCc4ccccc4)ccc1c23	/	/	8	/
COc1ccc(C2CC(c3ccc(Cl)cc3Cl)n3nc(N)nc3N2)cc1 (stereo unspecified)	-7	7	4	/
COc1cccc(N=c2oc3cc(O)ccc3cc2C(=O)NCC2CCCO2)c1 (stereo unspecified)	90*	82*	180*	52*
O=c1/c(=C/c2ccccn2)sc2n1CN(c1ccccc1)CN=2	1	-3	1	0
C#CCSc1nc(N)c2c(n1)OC(N)=C(C#N)C2c1cccnc1 (stereo unspecified)	3	6	60*	0
N#Cc1cc2c(=O)n3ccccc3nc2n(Cc2cccnc2)c1=O	/	/	74*	/
Cc1ccc2nc(Cl)c(CN(C(=O)c3cnccn3)C3CCCCC3)cc2c1	3	3	6	-2
